Bioassay records from PubChem.
NR3A LBD binder – modulates the human NR3A ligand-binding domain; NR3A LBD differential scanning fluorimetry, Tm shift; 0% = protein alone, 100% = glycine-bound protein; Tm shift relative to glycine control, % at 25 µM; actives 2.5% (n = 340,000);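 active means melting temperature shift of at least 10% of the positive control shift, at one fixed dose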
ADAM17 inh – inhibitors of human ADAM17; P78536; recombinant ADAM17, EDANS/DABCYL FRET peptide cleavage; inhibition, % at 6.95 µM; actives 0.83% (n = 370,000); AID 720648;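 active means inhibition above the mean of compounds lying between control limits plus 3 SD, set per campaign, cut at about 8.5% in these data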;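 further: 0% = DMSO-only wells as the low control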
SKN-1 block – blocks SKN-1 activity in C. elegans; actives 0.49% (n = 360,000); inhibition, % at 21.8 µM; C. elegans VP596 Pgst-4::GFP/RFP ratio, acrylamide-induced, 24 h;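 active means interference check ratio from 0.5 to 1.5 plus GFP to RFP signal ratio inhibition reaching or exceeding a fixed threshold, cut at about 30% in these data, passing the limit was not always enough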
MT1-MMP act inh – MT1-MMP (human) activation inhibition | GFP/RFP ratio change, % at 20 µM | AID 651647 | HT1080 RFP-PRO-GFP cells, GFP/RFP ratio fluorescence, overnight; percent of plate control window, DMSO zero | actives 0.061% (n = 360,000) | P50281;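 active means GFP/RFP ratio change of at least 30% with cell ATP level not reduced by more than half and red fluorescence within 50% of control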
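system = RFP-PRO-GFP reporter HT1080 cells | dosing = 20 µM single dose, 1% DMSO | timing = overnight cell settling, then overnight compound exposure, 37 °C, 5% CO2 | read-out basis = GFP/RFP fluorescence ratio | controls = DMSO and RFP-L50D-GFP cell wells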
MPTP inh – blocks calcium-induced mitochondrial swelling. actives 1.4% (n = 360,000). AID 602449. isolated mouse mitochondria, Ca2+ swelling absorbance, 30 min. inhibition, % at 10 µM;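 active means inhibition of 50% or more, scaled per plate between neutral and stimulator controls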;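 further: 0% = DMSO wells given calcium and 100% = 1 mM EGTA wells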
ADAM10 inh – ADAM10 inhibition, QFRET primary screen; recombinant ADAM10, EDANS/DABCYL FRET peptide cleavage, 3 h; actives 0.62% (n = 370,000); O14672; inhibition, % at 7 µM;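 active means inhibition above a per-campaign cutoff equal to the mean of compounds falling between control-based bounds plus 3 SD, cut at about 20% in these data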;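 further: 0% = DMSO wells while the 100% control is not disclosed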
Target sequence (O14672 214-748 limits assumed): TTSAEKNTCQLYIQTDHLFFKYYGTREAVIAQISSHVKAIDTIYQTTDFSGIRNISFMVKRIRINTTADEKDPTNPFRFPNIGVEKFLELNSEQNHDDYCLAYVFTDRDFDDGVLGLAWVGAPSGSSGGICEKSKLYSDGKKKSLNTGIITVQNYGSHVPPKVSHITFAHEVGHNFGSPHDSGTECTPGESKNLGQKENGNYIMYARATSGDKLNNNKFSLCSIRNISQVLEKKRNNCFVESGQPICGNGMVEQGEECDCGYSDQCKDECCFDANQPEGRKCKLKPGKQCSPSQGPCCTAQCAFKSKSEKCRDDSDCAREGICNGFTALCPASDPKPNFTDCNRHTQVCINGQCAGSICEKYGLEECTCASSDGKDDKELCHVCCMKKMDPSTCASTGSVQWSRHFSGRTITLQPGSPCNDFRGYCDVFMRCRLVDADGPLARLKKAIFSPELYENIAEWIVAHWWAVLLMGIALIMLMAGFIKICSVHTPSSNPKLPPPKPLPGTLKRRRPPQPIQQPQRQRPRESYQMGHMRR
ADAM10 counter – counter-screen for ADAM17 exosite inhibitors: inhibitors of human ADAM10 | shares compounds with ADAM17 inh | recombinant ADAM10, EDANS/DABCYL FRET peptide cleavage, 3 h | inhibition, % at 6.95 µM | actives 47% (n = 2,900) | AID 743256;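 active means mean inhibition over the triplicate runs exceeds the activity threshold set in the earlier primary screen, cut at about 20% in these data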;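 further: 0% = DMSO wells and 100% = marimastat wells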
ADAM17 confirm – confirmation of inhibitors of human ADAM17; recombinant ADAM17, EDANS/DABCYL QFRET peptide cleavage; AID 743257; shares compounds with ADAM17 inh; inhibition, % at 6.95 µM; actives 65% (n = 2,900);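 active means mean inhibition across replicates above the hit cutoff set in the primary screen, cut at about 8.5% in these data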;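 further: 0% = DMSO wells and 100% = marimastat wells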
Numbers without * were called inactive; . = not tested or not shown. Shown are actives, neighbours in structure and some others; about 4.7% of the full set was active somewhere.

SMILES | NR3A LBD binder | ADAM17 inh | SKN-1 block | MT1-MMP act inh | MPTP inh | ADAM10 inh | ADAM10 counter | ADAM17 confirm
CC(CCn1cccn1)NC(=O)CCc1nnc(C2CCCCC2)o1 (configuration not stated) | -1.0 | -3.0 | 4.3 | 4.8 | -1.4 | -6.3 | . | .
COc1cc(-c2cc(=O)c3c(O)cc(O)cc3o2)ccc1O | -1.1 | . | 11.8 | -87.5 | 1.2 | . | . | .
Cc1ccc(NC(=O)C(OC(=O)c2cc(C)oc2C)c2ccccc2)cc1 (configuration not stated) | 1.9 | 10.8* | 8.8 | -4.1 | 2.7 | 13.5 | 16.0 | 12.5*
CC(Sc1nc2ccccc2s1)C(=O)N(C)Cc1ccccc1 (configuration not stated) | -3.0 | 8.8* | 2.0 | -1.6 | -0.4 | -2.1 | 5.4 | 3.9
CCC(=O)Nc1nc2ccc([N+](=O)[O-])cc2s1 | 0.5 | 0.1 | 13.2 | -17.1 | 2.6 | 6.8 | . | .
Cc1nc(NCc2ccccc2)sc1C(=O)Nc1ccccc1 | -7.8 | 0.5 | 6.0 | 5.1 | -4.8 | 0.0 | . | .
CCC(C)NS(=O)(=O)c1ccc(S(=O)(=O)N(CCc2ccc(OC)c(OC)c2)Cc2cccs2)cc1 (configuration not stated) | -10.7 | 8.9* | 24.4 | -9.5 | 2.8 | 17.4 | 38.2* | 15.7*
Cc1oc(-c2cccc(Cl)c2)nc1CN(C)C1CCOC1 (configuration not stated) | -2.5 | -4.2 | 12.0 | -1.5 | 0.6 | -7.8 | . | .
CC(C)(C)OC(=O)N(CCc1ccccc1)Cc1ccccc1OCc1ccc(NC(=O)C2CCC2)cc1 | -0.5 | -1.3 | 9.6 | -4.6 | 0.8 | -2.7 | . | .
CC(=O)NC(=S)Nc1ccc(NC(=S)NC(=O)c2cccs2)cc1 | 2.4 | -3.0 | 20.9 | 1.6 | 1.3 | 2.9 | . | .
O=C(N/N=C/C1CC=CCC1)c1ccc(O)cc1O (configuration not stated) | -1.0 | 1.4 | 2.6 | -3.0 | -0.1 | -1.9 | . | .
OCCCn1c(C2CCCN2c2nc(-c3ccc(F)cc3)cs2)nc2cc(Cl)c(Cl)cc21 (configuration not stated) | -1.6 | 9.5* | 11.0 | -1.4 | 0.9 | 12.0 | 19.2 | 11.3*
CC1CCN(C(=O)CCCN2C(=O)c3cccnc3Oc3ccc(Cl)cc32)CC1 | -4.5 | -4.3 | -3.6 | 0.5 | 0.8 | 8.4 | . | .
Cc1ccc(CNC(=O)C(=O)NCC2OCCN2S(=O)(=O)c2ccc(C)cc2)cc1 (configuration not stated) | -0.6 | 10.8* | -13.8 | 3.3 | -1.0 | -6.5 | -7.2 | 0.5
Cc1ccc2c(c1)C=CC(C#N)N2C(=O)c1ccccc1 (configuration not stated) | -2.5 | -0.3 | 3.5 | -5.2 | 1.2 | 0.9 | . | .
Cn1c(SCC(=O)Nc2ccccc2)nnc1-c1ccc(NC(=O)CCc2ccccc2)cc1 | -6.4 | -3.0 | -12.4 | 3.3 | 4.1 | 0.2 | . | .
CCOCCCNCc1cc(Br)ccc1OCc1ccccc1 | 0.3 | 2.9 | 6.6 | 0.8 | 4.6 | 11.6 | . | .
COc1cccc(NC(=O)c2csc3c2CCCC3)c1 | -1.9 | 13.0* | 13.1 | -1.8 | -0.6 | 10.4 | 10.4 | 8.5
OCc1ccnc2c(O)cccc12 | -0.1 | 8.9* | 5.8 | -3.1 | -0.8 | 3.5 | 13.8 | 4.5
Cc1ccc(-n2c(SCC(=O)N/N=C/c3ccccc3C(=O)O)nnc2-c2ccccc2)cc1 | -0.4 | -1.8 | 3.6 | 4.0 | 0.7 | 3.9 | . | .
O=S(=O)(c1cccs1)N1CCC(CO)(Cc2ccc(Cl)cc2)CC1 | -14.5 | 11.9* | 1.9 | 1.0 | -1.2 | 16.9 | 0.6 | 7.6
CC(C)(C)NS(=O)(=O)c1ccc(CCC(=O)Nc2cc(Cl)ccc2Oc2ccccc2)cc1 | -5.7 | 9.7* | 8.7 | -10.2 | 9.5 | 19.1 | 33.2* | 18.5*
O=C(N/C(=C/c1ccc(F)cc1)C(=O)N1CCCCC1)c1ccco1 | 0.9 | -6.8 | 22.1 | 3.3 | 0.3 | -8.1 | . | .
CC(C)=CCc1c(O)ccc(C(=O)Cc2ccccc2)c1O | 17.5* | 10.5* | 17.0 | 8.3 | 6.6 | 17.9 | 23.7* | 12.6*
CCCSc1nsc(NC(=O)CCC)n1 | -1.4 | 9.2* | 7.4 | 1.1 | -1.9 | 9.8 | 4.3 | 3.1
